Measured values reported in ChEMBL document CHEMBL2046403, “Biochemical and pharmacological evaluation of 4-hydroxychromen-2-ones bearing polar C-3 substituents as anticoagulants” (Eur J Med Chem, 2012).

How the values were obtained:
[1] = test system: Plasma; experiment: Anticoagulant activity in human plasma assessed as prothrombin time at 1 mg/ml; format: functional
In short: (§1)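 Frozen human plasma (blood type A+) was used. Compounds were prepared at 1 mg/mL in a vehicle of 96% EtOH, 0.9% NaCl, 20% glycerol and phosphate buffer pH 7. Prothrombin time was measured by Quick method and reported in seconds and as INR, with SD from at least three measurements.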

[2] = test system: Plasma; experiment: Anticoagulant activity in Wistar albino rat plasma assessed as prothrombin time at 0.1 mg/kg, ip; format: functional; conditions: route intraperitoneal
In short: (§2)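 Adult Wistar rats (2.5 months, 220–250 g), three per compound and control, were given a single i.p. dose of 0.1 or 0.5 mg/kg in ethanol solution and sacrificed 24 h later. […] Plasma prothrombin time was measured by Quick method and reported in seconds and as INR, from at least three measurements.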

[3] = test system: Plasma; experiment: Anticoagulant activity in Wistar albino rat plasma assessed as prothrombin time at 0.5 mg/kg, ip; format: functional; conditions: route intraperitoneal
In short: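 Adult Wistar rats (2.5 months, 220–250 g), three per compound and control, were given a single i.p. dose of 0.1 or 0.5 mg/kg in ethanol solution and sacrificed 24 h later. Plasma prothrombin time was measured by Quick method and reported in seconds and as INR, from at least three measurements.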

[4] = test system: Plasma; experiment: Anticoagulant activity in Wistar albino rat plasma assessed as fibrinogen level; format: functional
In short: (§3)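 Adult albino Wistar rats (2.5 months old, 220–250 g), three per compound and control. […] Fibrin time and fibrinogen were determined on plasma. Fibrinogen was quantified by biuret method at 540 nm. At least three measurements, reported with standard deviation.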

[5] = test system: Plasma; experiment: Anticoagulant activity in Wistar albino rat plasma assessed as fibrin time; format: functional; in short: as §3
[6] = test system: Rattus norvegicus; experiment: Hepatotoxicity in Wistar albino rat assessed as change in serum protein level at 0.5 mg/kg, ip measured after 24 hrs; format: toxicity, organism-based; design: dose 0.5 mg/kg, route intraperitoneal; conditions: in vivo
[7] = test system: Rattus norvegicus; experiment: Hepatotoxicity in Wistar albino rat assessed as change in serum albumin level at 0.5 mg/kg, ip measured after 24 hrs; format: toxicity, organism-based; design: dose 0.5 mg/kg, route intraperitoneal; conditions: in vivo
[8] = test system: Plasma; experiment: Anticoagulant activity in human plasma assessed as international normalized ratio at 1 mg/ml; format: functional; in short: as §1
[9] = test system: Plasma; experiment: Anticoagulant activity in Wistar albino rat plasma assessed as international normalized ratio at 0.1 mg/kg, ip; format: functional; conditions: route intraperitoneal; in short: as §2
[10] = test system: Plasma; experiment: Anticoagulant activity in Wistar albino rat plasma assessed as international normalized ratio at 0.5 mg/kg, ip; format: functional; conditions: route intraperitoneal; in short: as §2
[11] = test system: Rattus norvegicus; experiment: Hepatotoxicity in Wistar albino rat assessed as change in serum protein level at 0.5 mg/kg/day, ip administered for 5 days; format: toxicity, organism-based; design: route intraperitoneal; conditions: in vivo, 120 h
[12] = test system: Rattus norvegicus; experiment: Hepatotoxicity in Wistar albino rat assessed as change in serum albumin level at 0.5 mg/kg/day, ip administered for 5 days; format: toxicity, organism-based; design: route intraperitoneal; conditions: in vivo, 120 h
[13] = test system: Rattus norvegicus; experiment: Anticoagulant activity in Wistar rats in vivo assessed as prothrombin time
[14] = test system: Rattus norvegicus; experiment: Toxicity in Wistar albino rat assessed as lethal dose at 0.5 mg/kg/day, ip administered for 5 days; format: organism-based; design: route intraperitoneal; conditions: in vivo, 120 h
[15] = test system: Rattus norvegicus; experiment: Hepatotoxicity in Wistar albino rat assessed as change in serum bilirubin level at 0.5 mg/kg, ip measured after 24 hrs; format: toxicity, organism-based; design: dose 0.5 mg/kg, route intraperitoneal; conditions: in vivo
[16] = test system: Rattus norvegicus; experiment: Hepatotoxicity in Wistar albino rat assessed as change in serum AST level at 0.5 mg/kg, ip measured after 24 hrs; format: toxicity, organism-based; design: dose 0.5 mg/kg, route intraperitoneal; conditions: in vivo
[17] = test system: Rattus norvegicus; experiment: Hepatotoxicity in Wistar albino rat assessed as change in serum ALT level at 0.5 mg/kg, ip measured after 24 hrs; format: toxicity, organism-based; design: dose 0.5 mg/kg, route intraperitoneal; conditions: in vivo
[18] = test system: Rattus norvegicus; experiment: Hepatotoxicity in Wistar albino rat assessed as change in serum ALP level at 0.5 mg/kg, ip measured after 24 hrs; format: toxicity, organism-based; design: dose 0.5 mg/kg, route intraperitoneal; conditions: in vivo
[19] = test system: Rattus norvegicus; experiment: Hepatotoxicity in Wistar albino rat assessed as change in serum gamma-GT level at 0.5 mg/kg, ip measured after 24 hrs; format: toxicity, organism-based; design: dose 0.5 mg/kg, route intraperitoneal; conditions: in vivo
[20] = test system: Rattus norvegicus; experiment: Hepatotoxicity in Wistar albino rat assessed as change in serum iron level at 0.5 mg/kg, ip measured after 24 hrs; format: toxicity, organism-based; design: dose 0.5 mg/kg, route intraperitoneal; conditions: in vivo
[21] = test system: Plasma; experiment: Anticoagulant activity in Wistar albino rat plasma assessed as prothrombin time at 0.5 mg/kg/day, ip administered for 5 days measured after second dose; format: functional; conditions: route intraperitoneal
In short: (§4)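 Wistar rats, three per group, were dosed i.p. at 0.5 mg/kg per day over five days in ethanol solution and sacrificed on day six. Plasma prothrombin time was measured by Quick method after the second 0.5 mg/kg administration, reported in seconds and INR. Where animals were dosed more than once, PTs were averaged.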

[22] = test system: Rattus norvegicus; experiment: Hepatotoxicity in Wistar albino rat assessed as change in serum gamma-GT level at 0.5 mg/kg, ip administered for 5 days measured after second compound dose; format: toxicity, organism-based; design: dose 0.5 mg/kg, route intraperitoneal; conditions: in vivo, 120 h
[23] = test system: Rattus norvegicus; experiment: Hepatotoxicity in Wistar albino rat assessed as change in serum iron level at 0.5 mg/kg/day, ip administered for 5 days measured after second compound dose; format: toxicity, organism-based; design: route intraperitoneal; conditions: in vivo, 120 h
[24] = test system: Plasma; experiment: Anticoagulant activity in Wistar albino rat plasma assessed as prothrombin time at 0.5 mg/kg, ip relative to untreated control; format: functional; conditions: route intraperitoneal
In short: (§5)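 Rats (Wistar, 220–250 g, n=3 per group) were dosed i.p. with 0.5 mg/kg compound in ethanol solution. Prothrombin time was measured in plasma by Quick method and expressed as fold of the matching control value. […] Groups were compared by one-way ANOVA with Dunnett T3 or Bonferroni post-hoc tests.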

[25] = test system: Plasma; experiment: Anticoagulant activity in Wistar albino rat plasma assessed as prothrombin time at 0.5 mg/kg, ip relative to warfarin; format: functional; conditions: route intraperitoneal; in short: as §5
[26] = test system: Rattus norvegicus; experiment: Hepatotoxicity in Wistar albino rat assessed as change in serum AST level at 0.5 mg/kg, ip measured after 24 hrs relative to untreated control; format: toxicity, organism-based; design: dose 0.5 mg/kg, route intraperitoneal; conditions: in vivo
In short: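 Serum AST was measured 24 h after a single 0.5 mg/kg i.p. dose (ethanol solution) in Wistar rats, three per group, by IFCC UV kinetic method at 340 nm. Activity was expressed as fold of the negative (96% ethanol) control, and compared by one-way ANOVA with post-hoc tests.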

[27] = test system: Plasma; experiment: Anticoagulant activity in Wistar albino rat plasma assessed as fibrinogen level at 0.5 mg/kg/day, ip administered for 5 days; format: functional; conditions: route intraperitoneal
In short: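 Wistar rats (220–250 g), three per group, got one i.p. dose of 0.5 mg/kg per day for five days and were sacrificed on day six. […] Plasma fibrinogen was measured by biuret method at 540 nm.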

[28] = test system: Rattus norvegicus; experiment: Drug metabolism in Wistar albino rat assessed as 7-hydroxycoumarin level in urine at 1 mg/kg, ip measured after 72 hrs by GC/MS analysis; conditions: in vivo
[29] = test system: Rattus norvegicus; experiment: Drug metabolism in Wistar albino rat assessed as coumarin-7-glucuronide level in urine at 1 mg/kg, ip measured after 72 hrs by GC/MS analysis; conditions: in vivo
[30] = test system: Rattus norvegicus; experiment: Hepatotoxicity in Wistar albino rat assessed as change in serum AST level at 0.5 mg/kg/day, ip administered for 5 days measured after second compound dose; conditions: in vivo, 120 h
[31] = test system: Rattus norvegicus; experiment: Hepatotoxicity in Wistar albino rat assessed as change in serum ALT level at 0.5 mg/kg/day, ip administered for 5 days measured after second compound dose; conditions: in vivo, 120 h
[32] = test system: Plasma; experiment: Anticoagulant activity in Wistar albino rat plasma assessed as international normalized ratio at 0.5 mg/kg/day, ip administered for 5 days measured after second dose; format: functional; conditions: route intraperitoneal; in short: as §4
[33] = biological target: VKORC1 (Rattus norvegicus); experiment: Inhibition of VKORC1

Row | SMILES | PT [1] [s] | PT [2] [s] | PT [3] [s] | Activity [4] [g/L] | Time [5] [s] | Activity [6] [g/L] | Activity [7] [g/L] | Ratio [8] | Ratio [9] | Ratio [10] | IC50 [13] [µM] | Activity [15] [µmol/L] | Activity [16] [U/L] | Activity [17] [U/L] | Activity [18] [U/L] | Activity [19] [U/L] | Activity [20] [µmol/L] | PT [21] [s] | Activity [22] [U/L] | Activity [23] [µmol/L] | also measured
1 | C/C(=C(\C#N)C(=O)O)c1c(O)c2ccccc2oc1=O | 21 | 8.2 | 9.2 | 0.5 | 196.8 | 68.9 | 38.6 | 2.25 | 0.66 | 0.69 | 2340 | – | – | – | – | – | – | – | – | – | Activity [11]: 68.9 g/L; Activity [12]: 38.6 g/L
2 | CC(=O)CC(c1ccccc1)c1c(O)c2ccccc2oc1=O (stereo not given) [WARFARIN] | 18.5 | 10.3 | – | 1.9 | 33.4 | 59.4 | 34.5 | – | – | – | – | 1.3 | 277.3 | 51.5 | 170 | 3.4 | 22.3 | – | – | – | Activity [14]: Toxic
3 | O=c1oc2ccccc2c(O)c1-c1csc(Nc2cccc([N+](=O)[O-])c2)n1 | 24.4 | 9.6 | 14.4 | 0.6 | >500 | 64.2 | 39.7 | – | – | – | 741 | 2.2 | 294.6 | 52.4 | 225 | 2.8 | 29.7 | 28.1 | 2.6 | 17.3 | fold change (FC) [24]: 1.48; fold change (FC) [25]: 1.18; fold change (FC) [26]: 1.74; Activity [27]: 1.74 g/L; Drug metabolism [28]: Active; Drug metabolism [29]: Active; AST [30]: 210.7 U/L; ALT [31]: 65.1 U/L
4 | O=c1oc2ccccc2c(O)c1-c1csc(Nc2ccc(S(=O)(=O)O)cc2)n1 | 26.5 | 10.4 | 12.4 | – | >500 | 64.9 | 40.8 | 2.6 | 0.82 | 0.84 | 141 | 1.6 | 269.7 | 58.4 | 164 | 2.4 | 19.3 | 28.6 | 2.2 | 19 | fold change (FC) [24]: 1.27; fold change (FC) [25]: 1.18; Ratio [32]: 1.38; fold change (FC) [26]: 1.59; Activity [27]: 0.9 g/L; Ki [33]: 44.8 µM; Drug metabolism [28]: Active; Drug metabolism [29]: Active; AST [30]: 207.5 U/L; ALT [31]: 63 U/L
5 | CCOC(=O)C(C(=O)OCC)=C(C)c1c(O)c2ccccc2oc1=O | 23 | 10.3 | 10.5 | 5.1 | 51.3 | 67.2 | 35.2 | 1.99 | 0.13 | 0.13 | 141 | 2 | 238.3 | 71.8 | 513 | 3.1 | 28.4 | 30 | 2.3 | 17.7 | fold change (FC) [24]: 1.08; Activity [25]: 86.06%; Ratio [32]: 0.13; fold change (FC) [26]: 1.41; Activity [27]: 1.6 g/L; Ki [33]: 68.9 µM; Drug metabolism [28]: Active; Drug metabolism [29]: Active; AST [30]: 209.9 U/L; ALT [31]: 55.5 U/L
